Drawing on ChEMBL document CHEMBL2203153, “Synthesis of novel azo-resveratrol, azo-oxyresveratrol and their derivatives as potent tyrosinase inhibitors” (Bioorg Med Chem Lett, 2012), this text covers inhibition and IC50 for ten molecules.

For experiment [1], the target named is T1, Tyrosinase (Agaricus bisporus) (UniProt O42713).
T1 sequence (whole entry): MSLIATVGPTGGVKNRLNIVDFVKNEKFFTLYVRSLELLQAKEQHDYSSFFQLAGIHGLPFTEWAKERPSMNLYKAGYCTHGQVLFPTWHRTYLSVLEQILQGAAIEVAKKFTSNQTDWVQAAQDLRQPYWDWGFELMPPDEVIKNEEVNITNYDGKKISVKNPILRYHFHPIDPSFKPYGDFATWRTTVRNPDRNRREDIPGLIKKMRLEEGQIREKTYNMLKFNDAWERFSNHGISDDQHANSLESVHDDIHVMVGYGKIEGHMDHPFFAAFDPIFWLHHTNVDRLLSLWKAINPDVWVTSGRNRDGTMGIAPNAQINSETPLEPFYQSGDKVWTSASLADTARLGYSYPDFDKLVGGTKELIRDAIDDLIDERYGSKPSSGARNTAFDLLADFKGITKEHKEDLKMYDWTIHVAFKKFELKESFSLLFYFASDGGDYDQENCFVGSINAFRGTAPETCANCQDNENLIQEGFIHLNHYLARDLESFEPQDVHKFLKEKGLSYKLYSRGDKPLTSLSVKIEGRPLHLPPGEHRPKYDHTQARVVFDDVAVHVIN
As to the kind of experiment: Inhibition of mushroom tyrosinase using L-tyrosine as substrate at 30 uM after 30 mins by spectrophotometric analysis. The essentials: (§1)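 Mushroom tyrosinase (1000 units) was added to a mixture of 1 mM L-tyrosine and 50 mM phosphate buffer, pH 6.5, with test compound at the stated concentration. After 30 min at 25 °C, dopachrome formation was measured spectrophotometrically at OD492 and expressed as percent inhibition. Values are means ± S.E. of three experiments.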

Experiment [2] has as its target T1, Tyrosinase (Agaricus bisporus). Nature of the experiment: Inhibition of mushroom tyrosinase using L-tyrosine as substrate at 10 uM after 30 mins by spectrophotometric analysis. The essentials: (§2)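 Mushroom tyrosinase (20 µL of 1000 units aqueous solution) in a 200 µL mixture with 1 mM L-tyrosine in 50 mM phosphate buffer, pH 6.5. Incubated 30 min at 25 °C; dopachrome read at 492 nm. Percent inhibition was measured at three doses per compound, in triplicate, to build dose–response curves.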

Experiment [3] shares this target. Nature of the experiment: Inhibition of mushroom tyrosinase using L-tyrosine as substrate at 1 uM after 30 mins by spectrophotometric analysis. The essentials: as §2
Experiment [4] has the same target. As to the kind of experiment: Inhibition of mushroom tyrosinase using L-tyrosine as substrate at 0.5 uM after 30 mins by spectrophotometric analysis. The essentials:
as §2

The target is the same in experiment [5]. Nature of the experiment: Inhibition of mushroom tyrosinase using L-tyrosine as substrate at 20 uM after 30 mins by spectrophotometric analysis. The essentials:
as §1

The target in experiment [6] is T2, Tyrosinase (Agaricus bisporus, UniProt O42713).
T2 sequence (O42713 whole entry): T1 sequence (whole entry)
As to the kind of experiment: (§3) Inhibition of mushroom tyrosinase using L-tyrosine as substrate after 30 mins by spectrophotometric analysis. The essentials: (§4)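 Mushroom tyrosinase (1000 units) was added to assay mixture containing 1 mM L-tyrosine in 50 mM phosphate buffer, pH 6.5. Incubation ran 30 min at 25 °C, and dopachrome was read at 492 nm. Dose-dependent inhibition was run in triplicate at three doses. IC50 was taken from the inhibitor concentration versus product formation curve.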

Experiment [7] has as its target T1, Tyrosinase (Agaricus bisporus). The experiment is described as §3. The essentials:
as §4

Experiment [8] has the same target. As to the kind of experiment: Inhibition of mushroom tyrosinase using L-tyrosine as substrate at 5 uM after 30 mins by spectrophotometric analysis. The essentials: as §1
For experiment [9] the target is unchanged. As to the kind of experiment: Inhibition of mushroom tyrosinase using L-tyrosine as substrate at 50 uM after 30 mins by spectrophotometric analysis. The essentials:
as §1

For experiment [10] the target is unchanged. As to the kind of experiment: Inhibition of mushroom tyrosinase using L-tyrosine as substrate at 80 uM after 30 mins by spectrophotometric analysis. The essentials:
as §1

Experiment [11] has the same target. Nature of the experiment: Inhibition of mushroom tyrosinase using L-tyrosine as substrate at 15 uM after 30 mins by spectrophotometric analysis. The essentials: as §1

As a reminder, the inhibition is the change of the read-out against control, counted positive when it falls. A word on the IC50: it is the concentration that gives 50% inhibition.

Consider `Oc1ccc(/C=C/c2cc(O)cc(O)c2)cc1` [RESVERATROL], for which the inhibition in experiment [1] is 47.8%; in experiment [2], 38%; in experiment [3] it was 16.3%; in experiment [4], 13.7%; in experiment [5], 47.3%; in experiment [7] it was “Dose-dependent effect”. Further, the inhibition in experiment [8] is 27.1%. Moreover, it took 26.6 µM to reach half-maximal inhibition in experiment [6] (IC50).
In the case of `COc1cc(/N=N/c2ccc(O)cc2O)cc(OC)c1`, the inhibition in [9] came to 48.5%.
Consider `COc1cc(/N=N/c2ccc(O)cc2)cc(OC)c1`, for which the inhibition in experiment [10] is 61.4%; in [9], 56.2%; in [5], 46%; in experiment [7], “Dose-dependent effect”; in experiment [8] it was 8.4%. In addition, in experiment [6], half-maximal inhibition (IC50) required 50.2 µM.
`COc1ccc(OC)c(/N=N/c2ccc(O)cc2O)c1`: the inhibition in experiment [9] was found to be 27.8%.
Same read-out and setting: to `COc1cc(/N=N/c2ccc(O)c(OC)c2)cc(OC)c1` belongs 1.03%; to `COc1ccc(OC)c(/N=N/c2ccc(O)c(OC)c2)c1`, 0.44%.
As for `COc1cc(/N=N/c2ccc(O)cc2OC)cc(OC)c1`, the inhibition in [9] was 8.9%.
Take `Oc1cc(O)cc(/N=N/c2ccc(O)cc2O)c1`: the inhibition in experiment [9] was 41.5%.
Regarding `COc1ccc(/N=N/c2cc(OC)ccc2OC)c(O)c1`, in experiment [9], the inhibition turned out to be 6.38%.
In the case of `Oc1ccc(/N=N/c2cc(O)cc(O)c2)cc1`, the inhibition in experiment [11] was 7.6%; in experiment [1], 44.3%; in experiment [9], 72.8%; in experiment [7], “Dose-dependent effect”. In experiment [6], the half-inhibitory concentration (IC50) was found to be 36.3 µM.
